Reference: ChEMBL document CHEMBL1129560, “Nucleoside conjugates. 15. Synthesis and biological activity of anti-HIV nucleoside conjugates of ether and thioether phospholipids” (J Med Chem, 1996)
pEC50, pIC50: −log10 of the molar value.

Legend:
CCRF-CEM [1] = assay: Effective concentration against HIV-1-infected CEM cells in mice administered intraperitoneally; format: functional, cell-based; details: Homo sapiens, in the assay text read “in vitro” for “in mice administered intraperitoneally”
Method in brief: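 Conjugates were given as micellar suspensions made by sonication, in HIV-1-infected CEM cells. EC50 is the concentration protecting infected cells by 50%. IC50 is the concentration reducing viable cell number by 50%.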

[2] = Time taken to decrease plasma concentration to half of its initial concentration after intraperitoneal administration; format: ADME, organism-based; details: ip
Method in brief: (§1)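 Female NIH-Swiss mice (25–30 g) received one dose of micellar conjugate ip at 394 mg/kg (equivalent to 100 mg/kg parent nucleoside), or the parent at 100 mg/kg ip. An iv arm gave 205 mg/kg conjugate or 50 mg/kg parent. Three mice were taken per time point up to 24 h. Serum nucleoside was measured by HPLC-UV at 260 nm. Analysis was noncompartmental, with t1/2 = 0.693/λz.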

CCRF-CEM [3] = assay: Ability to reduce viable cell number on HIV-1-infected CEM cells in vitro; details: Homo sapiens
[4] = Pharmacokinetic parameter AUC in mice following a single dose intraperitoneal administration of the compound; details: mouse, in vivo, ip
[5] = Time taken to decrease plasma concentration to half of its initial concentration after iv administration; format: ADME, organism-based
[6] = Time taken to decrease plasma concentration to half of its initial concentration after ip administration; format: ADME, organism-based; method in brief: as §1

pEC50 (CCRF-CEM [1]) | half-life [2] | pIC50 (CCRF-CEM [3]) | AUC [4] | half-life [5] | half-life [6] | Structure (SMILES)
> 6.24 | 5.69 h | 3.92 | 25800 ng·h/mL | – | – | CCCCCCCCCCCCCCCCCCSCC(COP(=O)([O-])OP(=O)([O-])OC[C@H]1O[C@@H](n2cc(C)c(=O)[nH]c2=O)C[C@@H]1N=[N+]=[N-])OC(=O)CCCCCCCCCCCCCCC.[Na+].[Na+] (some centres not stated)
3.89 | – | 2.55 | – | – | – | CCCCCCCCCCCCCCCCCCSCC(COP(=O)(O)OP(=O)(O)OC[C@@H]1CC[C@H](n2ccc(N)nc2=O)O1)OC(=O)CCCCCCCCCCCCCCC (some centres not stated)
4.77 | – | 3.42 | – | 6.5 h | – | CCCCCCCCCCCCCCCCCCSCC(COP(=O)([O-])OP(=O)([O-])OC[C@H]1O[C@@H](n2ccc(=O)[nH]c2=O)C[C@@H]1N=[N+]=[N-])OC(=O)CCCCCCCCCCCCCCC.[Na+].[Na+] (some centres not stated)

Second part, the compound before the results:

Structure (SMILES) | pEC50 (CCRF-CEM [1]) | half-life [2] | pIC50 (CCRF-CEM [3]) | AUC [4] | half-life [5] | half-life [6]
CCCCCCCCCCCCCCCC(=O)OC(COCCCCCCCCCCCCCC)COP(=O)(O)OP(=O)(O)OC[C@H]1O[C@@H](n2cc(C)c(=O)[nH]c2=O)C[C@@H]1N=[N+]=[N-] (some centres not stated) | 4.24 | – | 1.85 | – | – | –
[N-]=[N+]=N[C@H]1C[C@H](n2ccc(=O)[nH]c2=O)O[C@@H]1CO [NAVURIDINE] | – | – | – | 42300 ng·h/mL | 0.89 h | –
Cc1cn([C@H]2C[C@H](N=[N+]=[N-])[C@@H](CO)O2)c(=O)[nH]c1=O [ZIDOVUDINE] | 6.73 | – | 3.72 | 175000 ng·h/mL | – | 0.28 h
